# Measured values taken from ChEMBL document CHEMBL1122350, “Ferric ion sequestering agents. 11. Synthesis and kinetics of iron removal from transferrin of catechoyl derivatives of desferrioxamine B” (J Med Chem, 1983).
# Key:
# [1] = Relative effectiveness at a concentration of 0.2mM, on removal of Fe from transferrin as compared to Desferal; format: functional
# Outline: (§1)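 Iron removal was measured spectrophotometrically from diferric transferrin (2.9 × 10^-5 M) in 0.1 M Tris-HCl pH 7.4 at 25.0 °C. A rough second-order rate constant k2 was taken as the % iron removed after 30 min divided by the initial ferric transferrin and ligand concentrations. The value is expressed as the ratio to the Desferal k2.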
# [2] = target: Serotransferrin (Homo sapiens) (UniProt P02787); experiment: Ability to remove iron from transferrin, at a concentration of 0.1 mM, expressed as % iron removal in 30 minutes; format: functional; details: 0.2 mM; in the assay text read “0.2 mM” for “0.1 mM”
# Serotransferrin (Homo sapiens), sequence (P02787 whole entry): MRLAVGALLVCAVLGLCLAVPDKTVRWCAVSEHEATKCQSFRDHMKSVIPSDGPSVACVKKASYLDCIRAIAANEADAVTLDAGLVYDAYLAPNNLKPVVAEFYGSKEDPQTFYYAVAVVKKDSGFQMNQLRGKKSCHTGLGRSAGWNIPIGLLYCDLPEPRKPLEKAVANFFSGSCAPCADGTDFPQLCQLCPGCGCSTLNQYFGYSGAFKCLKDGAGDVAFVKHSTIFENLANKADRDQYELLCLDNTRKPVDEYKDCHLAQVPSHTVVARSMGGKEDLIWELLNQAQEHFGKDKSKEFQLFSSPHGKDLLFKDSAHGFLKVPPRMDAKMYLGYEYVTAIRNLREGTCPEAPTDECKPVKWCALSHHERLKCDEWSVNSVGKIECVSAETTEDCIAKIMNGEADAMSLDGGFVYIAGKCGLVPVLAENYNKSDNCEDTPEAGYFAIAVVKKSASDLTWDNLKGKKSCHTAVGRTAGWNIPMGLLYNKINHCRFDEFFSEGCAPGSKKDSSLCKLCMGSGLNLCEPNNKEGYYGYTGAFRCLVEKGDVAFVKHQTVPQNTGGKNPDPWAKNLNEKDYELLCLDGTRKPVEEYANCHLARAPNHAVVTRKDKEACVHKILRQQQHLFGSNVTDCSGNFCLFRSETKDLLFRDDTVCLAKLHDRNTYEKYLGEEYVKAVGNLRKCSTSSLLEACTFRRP
# Outline: (§2)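 Diferric transferrin was made from apotransferrin saturated with fresh Fe(NTA)2^3-, then gel-filtered in 0.1 M NaClO4/0.1 M Tris-HCl pH 7.4 (≥95% saturation by A280/A466 ≤24, A428/A466 = 0.85). The ligand was dissolved in 0.1 M Tris-HCl pH 7.4 with slight heating and mixed 1:1 with transferrin ([Fe2Tf] 2.9 × 10^-5 M) at 25.0 °C. Visible spectra were followed at 466 nm, and % iron removed was read at 30 min.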
# [3] = target: Serotransferrin (Homo sapiens) (UniProt P02787); experiment: Ability to remove iron from human iron transport protein transferrin, at a concentration of 1.2mM, expressed as % iron removal in 30 minutes; format: functional; outline: as §2
# [4] = target: Serotransferrin (Homo sapiens) (UniProt P02787); experiment: Ability to remove iron from human iron transport protein transferrin, at a concentration of 20 mM, expressed as % iron removal in 30 minutes; format: functional
# [5] = Relative effectiveness at a concentration of 20 mM, on removal of Fe from transferrin as compared to Desferal; format: functional
# [6] = target: Serotransferrin (Homo sapiens) (UniProt P02787); details: 500 mM
# [7] = target: Serotransferrin (Homo sapiens) (UniProt P02787); experiment: Ability to remove iron from transferrin, at a concentration of 0.2 mM, expressed as % iron removal in 30 minutes; format: functional; outline: as §2
# [8] = Relative effectiveness at a concentration of 0.1 mM, on removal of Fe from transferrin as compared to Desferal; format: functional; outline: as §1
# [9] = target: Serotransferrin (Homo sapiens) (UniProt P02787); experiment: Ability to remove iron from human iron transport protein transferrin, at a concentration of 0.1 mM, expressed as % iron removal in 30 minutes; format: functional; outline: as §2
# [10] = target: Serotransferrin (Homo sapiens) (UniProt P02787); experiment: Ability to remove iron from human iron transport protein transferrin, at a concentration of 0.2 mM, expressed as % iron removal in 30 minutes; format: functional; outline: as §2
smiles,measurement,setting,value
CC(=O)N(O)CCCCCNC(=O)CCC(=O)N(O)CCCCCNC(=O)CCC(=O)N(O)CCCCCNC(=O)c1ccc(C(=O)O)c(O)c1O,Ratio,[1],130
same,Fe removed,[2],3%
same,Fe removed,[3],18%
CC(=O)N(O)CCCCCNC(=O)CCC(=O)N(O)CCCCCNC(=O)CCC(=O)N(O)CCCCCN,Fe removed,[4],5%
same,Ratio,[5],1
O=C(O)CN(CCN(CC(=O)O)CC(=O)O)CC(=O)O,Fe removed,[6],37%
same,Fe removed,[7],0%
CC(=O)N(O)CCCCCNC(=O)CCC(=O)N(O)CCCCCNC(=O)CCC(=O)N(O)CCCCCNC(=O)c1cccc(O)c1O,Ratio,[8],180
same,Fe removed,[9],2%
O=C(N[C@H]1COC(=O)[C@@H](NC(=O)c2cccc(O)c2O)COC(=O)[C@@H](NC(=O)c2cccc(O)c2O)COC1=O)c1cccc(O)c1O,Fe removed,[10],6%
same,Ratio,[1],120
